# From publication PMC11604526 (Cell Reports Medicine, 2024)
# Entries after “also recorded” stand apart in the source; their conditions may differ.
# Legend:
# [1] = biological target: GAT-1-Synt1A interaction (Rattus norvegicus, UniProt P23978); experiment: Co-IP of Synt1A-GAT-1 complexes after tMCAO; type: in vivo; settings: intranasally given days 5-11 after stroke
# In short: (§1)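 Dissected tissue was lysed on ice for 30 min in ice-cold RIPA buffer (50 mM Tris-HCl pH 7.4, 150 mM NaCl, 1 mM EDTA, 1% NP-40, 0.1% SDS, 0.5% deoxycholate, protease inhibitors). Lysates were spun at 12,000 ×g for 15 min at 4°C, and supernatant was precleared 1 h at 4°C with protein G magnetic beads before co-IP. Blots were probed with anti-GAT-1 (1:4000) and anti-syntaxin1A (1:4000).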
# [2] = biological target: GAT-1 (Mus musculus, UniProt P31648); experiment: 3H-GABA uptake assay in cultured neurons; type: cell-based; settings: 1 h drug preincubation; 10 nM 3H-GABA + 30 μM GABA, 37°C 1 h; n = 5
# In short: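 Primary cortical neurons from E16 mice were grown on poly-L-ornithine in Neurobasal with 2% B27. Cells were rinsed twice in 37°C HBSS, equilibrated 10 min, then preincubated 1 h in drug-containing HBSS. Uptake was started with 3H-GABA (10 nM final) plus unlabeled GABA (30 μM final), 37°C for 1 h. It was stopped by three ice-cold HBSS washes, solubilised in 0.1 M NaOH, and read by scintillation counting plus BCA protein assay. Analysis used a two-tailed t test.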
# [3] = biological target: GAT-1-Synt1A complex (Mus musculus, UniProt P31648); type: in vivo; settings: intranasally given days 5-11 after photothrombotic stroke; n = 5
# In short: as §1
# [4] = test system: extracellular GABA ([GABA]o); experiment: Extracellular GABA after tMCAO; type: in vivo, rat; settings: intranasal delivery; Figure 6F; n = 5
# [5] = test system: rats subjected to tMCAO; experiment: Morris water maze after tMCAO; type: in vivo; settings: rat tMCAO, intranasal days 5-11
# In short: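 Rats were habituated to the maze (180 cm diameter, opacified water, drained daily) 1 day beforehand. In learning trials, rats swam up to 60 s to reach a hidden platform 1.2 cm below the surface. A probe trial without the platform ran 24 h after the last learning trial. Swimming was recorded by overhead video tracking.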
# [6] = test system: rats subjected to tMCAO; experiment: Sensorimotor function after tMCAO; type: in vivo; settings: rat tMCAO, intranasal days 5-11 after stroke
# In short: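 For grid walking, rats walked 5 min on a wire grid 60 cm high. For the cylinder task, rats explored a cylinder (30 cm tall, 20 cm diameter) for 5 min. For sticky tape, rats were handled 30 min/day for 3 days first. Ratio of interest = seconds attending to stimulus/30, averaging the best two trials. Sticky-tape ratio = left forepaw ratio/right forepaw ratio.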
# [7] = test system: mice; experiment: Conditioned place preference; type: in vivo, mouse; settings: n = 10
# In short: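 During pretest and test, mice had free access to both chambers for 15 min. Vehicle-group mice received vehicle injections morning and afternoon; all other steps matched the compound group. Apparatus was cleaned with 75% alcohol after each pretest, training and test session.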
# [8] = test system: pyramidal neurons in the peri-infarct cortex; experiment: Fiber photometry of GCaMP6s Ca2+ signal; type: in vivo, mouse; settings: intranasal administration; Figures S6F, S6G
# In short: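 AAV-CaMKII-GCaMP6s was injected into the peri-infarct cortex (AP 0, ML −2.0, DV −1.3 mm from bregma). An optical fibre (230 μm OD, 0.37 NA) was implanted at the same site. GCaMP6s fluorescence was excited with a 488 nm LED at 20 μW at the fibre tip and recorded by fibre photometry.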
# [9] = test system: infarct volume; experiment: Infarct volume; type: in vivo; settings: Nissl staining 12 days after stroke; n = 8
# In short: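 Coronal 40 μm vibratome sections were stained in Nissl solution at 40°C for 10 min. Infarct size was measured on microscope images.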
# [10] = test system: GAT-1; experiment: 3H-GABA uptake in HEK293 cells overexpressing GAT-1; type: cell-based; settings: n = 5
# In short: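 HEK293 cells were kept in MEM with 10% FBS and transduced with lentiviral GAT-1-EGFP. These GAT-1-overexpressing cells were incubated with peptide (100 nM), or with the mutant control peptide at the same concentration, before 3H-GABA uptake was measured.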
# [11] = Concentration of ZLQ-3-1 in brain tissue; type: in vivo, rat; settings: intranasal delivery; brain homogenate, LC-MS/MS
# In short: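 Brain tissue was quantified by LC-MS/MS with verapamil run alongside. The test compound eluted at 1.45 min and verapamil at 1.65 min.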
# [12] = test system: mice with photothrombotic stroke; experiment: Motor function; type: in vivo, mouse
# In short: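 Photothrombotic stroke was induced with rose bengal, holding body temperature at 37 ± 0.5°C. For grid walking, each mouse walked freely for 5 min on a wire grid 50 cm high. For the cylinder task, mice explored a clear cylinder (15 cm tall, 10 cm diameter) for 5 min, and only rears with both forelimbs clearly visible were timed. Tests ran 7 days before stroke and at set days after stroke.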
# [13] = test system: mice; experiment: Open field test; type: in vivo, mouse; settings: 5 min; n = 14
# [14] = test system: extracellular GABA ([GABA]o); experiment: Extracellular GABA in peri-infarct cortex; type: in vivo, mouse; settings: intranasal administration; Figure S6A; n = 5
# In short: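 A CMA7 microdialysis probe was placed in peri-infarct cortex (AP 0, ML −0.65, DV −1.5 mm from bregma). It was perfused at 1 μL/min with bicarbonate-buffered saline containing 10 mM glucose. Dialysate was collected in 20-min fractions over 2 h, and the second fraction was analysed. GABA was measured by ELISA (activator, 37°C for 15 min in the dark, stop solution, A450).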
# [15] = test system: layer 5 peri-infarct pyramidal neurons; experiment: Whole-cell recordings in acute brain slices from treated mice; type: in vivo, mouse; settings: intranasal administration
# [16] = 5 mg/kg intranasally days 5-11 after stroke, test day 12
substance,measurement,setting,value
Glucose-D-Arg-Dmt-Cha-D-Lys-D-Arg-NH2 [ZLQ-3-1],stroke-induced GAT-1-Synt1A interaction in the hippocampus,[1],reversed stroke-induced GAT-1-Synt1A interaction
same,stroke-induced GAT-1-Synt1A interaction in the peri-infarct cortex,[1],reversed stroke-induced GAT-1-Synt1A interaction
same,3H-GABA uptake in cultured neurons,[2],significantly increased ^3H-GABA uptake
same,"stroke-induced GAT-1-Synt1A interaction, intranasal dosing",[3],reversed stroke-induced GAT-1-Synt1A interaction
same,stroke-induced increase in [GABA]o in the peri-infarct cortex,[4],reversed
same,swimming speed,[5],did not affect swimming speed
same,target entries in the probe test,[5],increased target entries
same,time spent in target quadrant in the probe test,[5],increased
same,latency (time to reach the platform),[5]; training trials,significantly decreased latency
same,foot faults in the grid-walking task,[6],decreased foot faults
same,forelimb sticky-tape ratio in modified sticky-tape test,[6],increased forelimb sticky-tape ratio
same,forelimb symmetry index in the cylinder task,[6],decreased
same,somatosensory and motor functions,"[6]; tests days 4, 12, 19, 26",significantly improved somatosensory and motor functions
same,conditioned place preference,[7],did not affect
same,"stroke-induced decline in cortical excitability, WT mice",[8],prevented stroke-induced decline in cortical excitability
same,infarct volume,[9],did not change infarct volume
same,"reuptake of GABA by GAT-1, HEK293 cells overexpressing GAT-1",[10],did not directly affect the reuptake of GABA by GAT-1
same,brain exposure of ZLQ-3-1 (time course of concentrations in brain tissue),[11],rapid and long-lasting brain exposure; also recorded: high brain exposure
same,"impairment of motor functions, intranasal 5 mg/kg",[12]; [16],attenuated the impairment of motor functions
same,motor functional recovery of ZLQ-3-1-treated versus ZLQ-3-treated mice,[12]; [16],better motor functional recovery than ZLQ-3-treated mice
same,"impairment of motor functions, intraperitoneal dosing","[12]; 2.5, 5, 10, or 20 mg/kg i.p. days 5-11 after stroke, test day 12",attenuated the impairment of motor functions dose dependently
same,"long-term motor functional recovery, WT mice","[12]; intranasal treatment days 5-11 after stroke, Figure S5K",long-lasting motor functional recovery effects
same,"locomotor activity (open field test: total distance, velocity)",[13],did not affect locomotor activity
same,stroke-induced increase in extracellular GABA,[14],reversed stroke-induced increases in extracellular GABA
same,stroke-induced increase in tonic inhibition,"[15]; Figures S6B, S6C",reversed stroke-induced increases
same,inhibitory synaptic transmission (sIPSC),"[15]; Figures S6D, S6E",increased inhibitory synaptic transmission
